Calls of active or inactive are those of the source. No cut-off for these calls is given here.
Legend:
Rattus norvegicus [1] = assay: In vivo neuroprotective activity in Sprague-Dawley rat transient middle cerebral artery occlusion model assessed as suppression of neuropathological changes at 1.5 to 6 mg/kg, iv measured 24 hrs post reperfusion by uranyl acetate/lead citrate staining-based transmission electron microscopic analysis; assay type: functional, organism-based
Summary of the method: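 Rats had 60 min MCAO with iv dosing (1.5-6.0 mg/kg) at reperfusion. At 24 h they were perfused with PBS, then acrolein in 2% paraformaldehyde. Tissue was postfixed in 2.5% glutaraldehyde for 2 h and 1% OsO4 for 2 h, dehydrated and Epon-embedded. Ultrathin sections were stained with uranyl acetate/lead citrate and examined by TEM at 12000×.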

Rattus norvegicus [2] = assay: In vivo neuroprotective activity in Sprague-Dawley rat transient middle cerebral artery occlusion model assessed as suppression of neuronal loss in cerebral cortex at 1.5 to 6 mg/kg, iv measured 24 hrs post reperfusion by TUNEL assay; assay type: functional, organism-based
Summary of the method: (§1)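 Transient MCAO in rats (60 min occlusion), with iv treatment at 1.5, 3.0 or 6.0 mg/kg at reperfusion. At 24 h brains were perfusion-fixed in 4% paraformaldehyde and paraffin-embedded. Hippocampal or cortical sections were proteinase K-treated (20 µg/mL, 15 min, RT), given TdT reaction (37 °C, 1 h) and anti-digoxigenin-AP detection, and TUNEL-positive cells were examined at 200×.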

Rattus norvegicus [3] = assay: In vivo neuroprotective activity in Sprague-Dawley rat transient middle cerebral artery occlusion model assessed as suppression of neuronal loss in hippocampus at 1.5 to 6 mg/kg, iv measured 24 hrs post reperfusion by TUNEL assay; assay type: functional, organism-based; summary of the method: as §1
Rattus norvegicus [4] = assay: In vivo neuroprotective activity in iv dosed Sprague-Dawley rat transient middle cerebral artery occlusion model assessed as suppression of neuronal loss in hippocampus measured 24 hrs post reperfusion by nissl staining assay; assay type: functional, organism-based
Summary of the method: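 After 60 min transient MCAO with iv treatment at reperfusion, rats were perfused at 24 h with PBS, then 4% buffered paraformaldehyde. Brains were paraffin-embedded and coronal sections stained with 0.5% cresyl fast violet (Nissl). Cortex and hippocampus were examined at 200×.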

Rattus norvegicus [5] = assay: In vivo neuroprotective activity in Sprague-Dawley rat transient middle cerebral artery occlusion model assessed as reduction of brain-water content at 1.5 to 6 mg/kg, iv measured 24 hrs post reperfusion; assay type: functional, organism-based
Summary of the method: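 Male SD rats (7 weeks, 260-280 g) had 60 min transient right MCA occlusion with a nylon filament, then reperfusion. Saline or drug (1.5, 3.0, 6.0 mg/kg) was injected iv at reperfusion. Animals without neurological deficit were replaced. At 24 h brains were oven-dried at 110 °C for 24 h, and water content was taken as (wet−dry)/wet; n = 12.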

Rattus norvegicus [6] = assay: In vivo neuroprotective activity in Sprague-Dawley rat transient middle cerebral artery occlusion model assessed as reduction of infarct size at 3 mg/kg, iv measured 24 hrs post reperfusion by TTC staining assay relative to vehicle-treated control; assay type: functional; design: scale not given: the % may be the effect or the level left
Summary of the method: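 Male Sprague-Dawley rats, 7 weeks, 260–280 g, under 10% chloral hydrate ip. Right MCA occluded 60 min by tip-burned 4-0 nylon thread via common carotid, then reperfused. Saline or drug given iv at reperfusion, ethanol as cosolvent. Killed 24 h later; six 2 mm slices in 1% TTC in PBS, 37 °C, 30 min. Infarct area traced as % of total area; n = 12.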

[7] = Cytotoxicity against rat PC12 cells assessed as cell proliferation at 10 uM by MTT assay relative to control; assay type: cell-based, PC-12; details: read-out: Activity
Summary of the method: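 PC12 cells were grown in DMEM with 5% FBS, 5% horse serum and 2 mM glutamine at 37 °C, 5% CO2. They were seeded at 5×10^3 cells/well for 24 h, then exposed to 10 µM compound in full medium. Viability was read by MTT (5 mg/mL, 4 h) at 570 nm as % of control absorbance; n = 3.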

Cortex = assay: Drug uptake in Sprague-Dawley rat cortex at 2 x 10^-5 mol/kg, iv measured at 60 mins by LC-MS analysis; assay type: ADME, organism-based; details: in vivo, 1 h
Summary of the method: (§2)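 Male Sprague-Dawley rats (260-280 g, n = 4) given a single iv dose of 6 mg/kg. Blood was taken from the jugular vein into heparin tubes under ether, and plasma was spun out and stored at -70 °C. After saline perfusion, cortex was homogenized in 2 volumes of water. Samples were precipitated with acetonitrile with internal standard added and quantified by LC-MS against a weighted linear calibration.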

Plasma = assay: Drug uptake in Sprague-Dawley rat plasma at 2 x 10^-5 mol/kg, iv measured at 60 mins by LC-MS analysis; assay type: ADME, organism-based; details: in vivo, 1 h; summary of the method: as §2
[8] = Volume of distribution in Sprague-Dawley rat plasma at 2 x 10^-5 mol/kg, iv by LC-MS analysis; assay type: ADME, organism-based; details: 2e-05 mol/kg; summary of the method: as §2
[9] = AUC in Sprague-Dawley rat cortex at 2 x 10^-5 mol/kg, iv by LC-MS analysis; assay type: ADME, organism-based; details: 2e-05 mol/kg; summary of the method: as §2
[10] = AUC in Sprague-Dawley rat plasma at 2 x 10^-5 mol/kg, iv by LC-MS analysis; assay type: ADME, organism-based; details: 2e-05 mol/kg; summary of the method: as §2
[11] = Terminal half life in Sprague-Dawley rat cortex at 2 x 10^-5 mol/kg, iv by LC-MS analysis; assay type: ADME, organism-based; details: 2e-05 mol/kg, read-out: beta t1/2; summary of the method: as §2
[12] = Terminal half life in Sprague-Dawley rat plasma at 2 x 10^-5 mol/kg, iv by LC-MS analysis; assay type: ADME, organism-based; details: 2e-05 mol/kg, read-out: beta t1/2; summary of the method: as §2
[13] = Cmax in Sprague-Dawley rat cortex at 2 x 10^-5 mol/kg, iv measured at 2 mins by LC-MS analysis; assay type: ADME, organism-based; details: 2e-05 mol/kg; summary of the method: as §2
Rattus norvegicus [14] = assay: Anti-ischemia activity in Sprague-Dawley rat transient middle cerebral artery occlusion model assessed as inhibition of cleaved caspase-3 protein expression in cerebral cortex at 1.5 to 6 mg/kg, iv measured 24 hrs post reperfusion by Western blot analysis relative to vehicle-treated control; assay type: functional, organism-based
Summary of the method: (§3)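 Rats underwent 60 min intraluminal right MCA occlusion under chloral hydrate, then reperfusion, with iv saline or drug (1.5, 3.0, 6.0 mg/kg) at reperfusion. At 24 h they were saline-perfused and cortex and hippocampus lysed in RIPA buffer. Protein was BCA-normalized, run on SDS-PAGE and blotted for Bcl-2, Bax, cleaved caspase-3 and β-actin with ECL detection; n = 4.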

Rattus norvegicus [15] = assay: Anti-ischemia activity in Sprague-Dawley rat transient middle cerebral artery occlusion model assessed as inhibition of cleaved caspase-3 protein expression in hippocampus at 1.5 to 6 mg/kg, iv measured 24 hrs post reperfusion by Western blot analysis relative to vehicle-treated control; assay type: functional, organism-based; summary of the method: as §3
Rattus norvegicus [16] = assay: Anti-ischemia activity in Sprague-Dawley rat transient middle cerebral artery occlusion model assessed as inhibition of Bax protein expression in cerebral cortex at 1.5 to 6 mg/kg, iv measured 24 hrs post reperfusion by Western blot analysis relative to vehicle-treated control; assay type: functional, organism-based; summary of the method: as §3
Rattus norvegicus [17] = assay: Anti-ischemia activity in Sprague-Dawley rat transient middle cerebral artery occlusion model assessed as inhibition of Bax protein expression in hippocampus at 1.5 to 6 mg/kg, iv measured 24 hrs post reperfusion by Western blot analysis relative to vehicle-treated control; assay type: functional, organism-based; summary of the method: as §3
Rattus norvegicus [18] = assay: Anti-ischemia activity in Sprague-Dawley rat transient middle cerebral artery occlusion model assessed as upregulation of Bcl-2 protein expression in cerebral cortex at 1.5 to 6 mg/kg, iv measured 24 hrs post reperfusion by Western blot analysis relative to vehicle-treated control; assay type: functional, organism-based; summary of the method: as §3
Rattus norvegicus [19] = assay: Anti-ischemia activity in Sprague-Dawley rat transient middle cerebral artery occlusion model assessed as upregulation of Bcl-2 protein expression in hippocampus at 1.5 to 6 mg/kg, iv measured 24 hrs post reperfusion by Western blot analysis relative to vehicle-treated control; assay type: functional, organism-based; summary of the method: as §3

COc1cc(O)cc2oc(=O)c(N3CCN(C)CC3)c(C)c12
Activity (Rattus norvegicus [1]): Active | Activity (Rattus norvegicus [2]): Active | Activity (Rattus norvegicus [3]): Active | Activity (Rattus norvegicus [4]): Dose-dependent effect | Activity (Rattus norvegicus [5]): Active | Activity (Rattus norvegicus [6]): 20.36% | viability at 10 µM [7]: 101% | Drug uptake (Cortex): Not Active | Drug uptake (Plasma): Not Active | Vd [8]: 0.084 L | AUC [9]: 0.0424 µg·h/mL | AUC [10]: 2.87 µg·h/mL | half-life [11]: 15.5 min | half-life [12]: 6.51 min | Cmax [13]: 0.122 µg/mL | inhibition (Rattus norvegicus [14]): Active | inhibition (Rattus norvegicus [15]): Active | inhibition (Rattus norvegicus [16]): Active | inhibition (Rattus norvegicus [17]): Active | Activity (Rattus norvegicus [18]): Active | Activity (Rattus norvegicus [19]): Active

Reference: ChEMBL document CHEMBL2417530, “Coumarin derivatives protect against ischemic brain injury in rats” (Eur J Med Chem, 2013)
